Experimental data reported in ChEMBL document CHEMBL4007449, “Novel multi-substituted benzyl acridone derivatives as survivin inhibitors for hepatocellular carcinoma treatment” (Eur J Med Chem, 2017).

Tests used:
HepG2 = test: Antiproliferative activity against human HepG2 cells after 48 hrs by MTT assay; assay type: functional, cell-based; conditions: HepG2, 48 h
Summary of the method: (§1)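 Cells grown in DMEM with 10% FBS at 37 °C, 5% CO2; seeded at 6 × 10^3 cells/well, allowed to attach 12 h, then exposed to compound at final 50, 25, 10, 1 and 0.1 µM for 48 h. MTT (5 mg/mL) added for 4 h, formazan dissolved in DMSO, absorbance read at 490 nm; IC50 taken from the resulting curve.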

MCF7 = test: Antiproliferative activity against human MCF7 cells after 48 hrs by MTT assay; assay type: functional, cell-based; conditions: MCF7, 48 h; summary of the method: as §1
[1] = Antiproliferative activity against human QGY7701 cells after 48 hrs by MTT assay; assay type: cell-based; conditions: QGY7701, 48 h; summary of the method: as §1

Question: For CN(C)CCNC(=O)c1ccc(N(C)C)c2c(=O)c3cccc([N+](=O)[O-])c3[nH]c12, which IC50 (HepG2) is on record?
Answer: The IC50 was 28.6 µM.

Question: And the IC50 (MCF7)?
Answer: The IC50 was 3.54 µM.

Question: For COc1cccc(CNc2ccc(C(=O)NCCN(C)C)c3[nH]c4c(C)cccc4c(=O)c23)c1, which IC50 (HepG2) is on record?
Answer: The IC50 was 2.82 µM.

Question: What about the IC50 (MCF7) of the same compound?
Answer: The IC50 was 3.65 µM.

Question: And the IC50 [1]?
Answer: The IC50 was 3.12 µM.

Question: Which IC50 (HepG2) does the source give for COc1ccc(CNc2ccc(C(=O)NCCCN(C)C)c3[nH]c4c(OC)cccc4c(=O)c23)cc1 here?
Answer: Its IC50 is 10.8 µM.

Question: And the IC50 (MCF7)?
Answer: Its IC50 is 9.97 µM.

Question: For COc1ccc(CNc2ccc(C(=O)NCCCN(C)C)c3[nH]c4c(N)cccc4c(=O)c23)cc1, which IC50 (HepG2) is on record?
Answer: Its IC50 is 5.68 µM.

Question: And the IC50 (MCF7)?
Answer: Its IC50 is 13.4 µM.

Question: Which results are given for COc1cccc2c(=O)c3c(NCc4ccccc4)ccc(C(=O)NCCN(C)C)c3[nH]c12?
Answer: IC50 (HepG2): 5.5 µM; IC50 (MCF7): 13.7 µM

Question: Which IC50 (HepG2) does the source give for COCCNC(=O)c1ccc(NCc2cccc(OC)c2)c2c(=O)c3cccc(C)c3[nH]c12 here?
Answer: Its IC50 is over 50 µM.

Question: What about the IC50 (MCF7) of the same compound?
Answer: Its IC50 is over 50 µM.

Question: With Cc1cccc2c(=O)c3c(Cl)ccc(C(=O)NCCN(C)C)c3[nH]c12 as the compound, how does the IC50 (HepG2) read?
Answer: Its IC50 is over 50 µM.

Question: And the IC50 (MCF7)?
Answer: The IC50 was over 50 µM.

Question: What does the source list for COc1ccc(CNc2ccc(C(=O)NCCN(C)C)c3[nH]c4c(Cl)cc(Cl)cc4c(=O)c23)cc1?
Answer: IC50 (HepG2): 17.5 µM; IC50 (MCF7): 17.5 µM

Question: What does the source list for CCc1ccc(CNc2ccc(C(=O)NCCCN(C)C)c3[nH]c4c([N+](=O)[O-])cccc4c(=O)c23)cc1?
Answer: IC50 (HepG2): 5.78 µM; IC50 (MCF7): 4.69 µM

Question: Which IC50 (HepG2) does the source give for COc1cccc2c(=O)c3c(Cl)ccc(C(=O)NCCN(C)C)c3[nH]c12 here?
Answer: The IC50 was 24.7 µM.

Question: What about the IC50 (MCF7) of the same compound?
Answer: Its IC50 is 18.5 µM.

Question: What does the source list for COc1ccc(CNc2ccc(C(=O)NCCN(C)C)c3[nH]c4c(C)cccc4c(=O)c23)cc1?
Answer: IC50 (HepG2): 2.11 µM; IC50 (MCF7): 6.84 µM; IC50 [1]: 6.91 µM

Question: What does the source list for COCCNC(=O)c1ccc(NCc2ccc(C(F)(F)F)cc2)c2c(=O)c3cccc(C)c3[nH]c12?
Answer: IC50 (HepG2): > 50 µM; IC50 (MCF7): > 50 µM

Question: Which results are given for COc1cccc2c(=O)c3c(NN)ccc(C(=O)NCCCN(C)C)c3[nH]c12?
Answer: IC50 (HepG2): 12.3 µM; IC50 (MCF7): 14.8 µM

Question: With COc1ccc(CNc2ccc(C(=O)NCCN(C)C)c3[nH]c4c([N+](=O)[O-])cccc4c(=O)c23)cc1 as the compound, how does the IC50 (HepG2) read?
Answer: Its IC50 is 4.5 µM.

Question: And the IC50 (MCF7)?
Answer: The IC50 was 1.05 µM.

Question: For COCCNC(=O)c1ccc(NCc2ccc(OC)cc2)c2c(=O)c3cccc(C)c3[nH]c12, which IC50 (HepG2) is on record?
Answer: The IC50 was over 50 µM.

Question: And the IC50 (MCF7)?
Answer: The IC50 was over 50 µM.

Question: For COc1cc(CNc2ccc(C(=O)NCCN(C)C)c3[nH]c4c(OC)cccc4c(=O)c23)cc(OC)c1OC, which IC50 (HepG2) is on record?
Answer: The IC50 was over 50 µM.

Question: What about the IC50 (MCF7) of the same compound?
Answer: Its IC50 is over 50 µM.

Question: Which IC50 (HepG2) does the source give for COc1cccc(CNc2ccc(C(=O)NCCN(C)C)c3[nH]c4c([N+](=O)[O-])cccc4c(=O)c23)c1 here?
Answer: Its IC50 is 8.61 µM.

Question: What about the IC50 (MCF7) of the same compound?
Answer: The IC50 was 5.09 µM.

Question: What does the source list for COc1ccc(CNc2ccc(C(=O)NCCN(C)C)c3[nH]c4c(OC)cccc4c(=O)c23)cc1?
Answer: IC50 (HepG2): 5.15 µM; IC50 (MCF7): 6.13 µM

Question: Which IC50 (HepG2) does the source give for COc1ccc(CNc2ccc(C(=O)NCCCN(C)C)c3[nH]c4c(C)cccc4c(=O)c23)cc1 here?
Answer: The IC50 was 5.94 µM.

Question: And the IC50 (MCF7)?
Answer: The IC50 was 4.12 µM.

Question: What does the source list for COCCNC(=O)c1ccc(NCc2cc(OC)c(OC)c(OC)c2)c2c(=O)c3cccc(C)c3[nH]c12?
Answer: IC50 (HepG2): > 50 µM; IC50 (MCF7): > 50 µM

Question: What does the source list for Cc1cccc2c(=O)c3c(NN)ccc(C(=O)NCCN(C)C)c3[nH]c12?
Answer: IC50 (HepG2): 8.85 µM; IC50 (MCF7): 13 µM

Question: What does the source list for COc1cc(CNc2ccc(C(=O)NCCN(C)C)c3[nH]c4c(C)cccc4c(=O)c23)cc(OC)c1OC?
Answer: IC50 (HepG2): 4.96 µM; IC50 (MCF7): 5.06 µM

Question: What does the source list for COCCNC(=O)c1ccc(NCc2ccccc2)c2c(=O)c3cccc(C)c3[nH]c12?
Answer: IC50 (HepG2): 17.2 µM; IC50 (MCF7): > 50 µM

Question: For COc1cc(CNc2ccc(C(=O)NCCN(C)C)c3[nH]c4c([N+](=O)[O-])cccc4c(=O)c23)cc(OC)c1OC, which IC50 (HepG2) is on record?
Answer: Its IC50 is 7 µM.

Question: And the IC50 (MCF7)?
Answer: Its IC50 is 5.73 µM.

Question: Which IC50 (HepG2) does the source give for Cc1cccc2c(=O)c3c(NCc4ccccc4)ccc(C(=O)NCCN(C)C)c3[nH]c12 here?
Answer: The IC50 was 7.99 µM.

Question: What about the IC50 (MCF7) of the same compound?
Answer: Its IC50 is 5.48 µM.

Question: For CN(C)CCNC(=O)c1ccc(NCc2ccccc2)c2c(=O)c3cccc([N+](=O)[O-])c3[nH]c12, which IC50 (HepG2) is on record?
Answer: The IC50 was 9.59 µM.

Question: And the IC50 (MCF7)?
Answer: The IC50 was 5.61 µM.

Question: Which IC50 (HepG2) does the source give for CN(C)CCCNC(=O)c1ccc(N(C)C)c2c(=O)c3cccc([N+](=O)[O-])c3[nH]c12 here?
Answer: Its IC50 is 36.8 µM.

Question: What about the IC50 (MCF7) of the same compound?
Answer: The IC50 was 9.29 µM.

Question: Which results are given for CN(C)CCNC(=O)c1ccc(Cl)c2c(=O)c3cccc([N+](=O)[O-])c3[nH]c12?
Answer: IC50 (HepG2): 14.5 µM; IC50 (MCF7): 2.28 µM
